DNMT1 inh – inhibitors of human DNMT1; actives 0.83% (n = 360,000); P26358; AID 588458; inhibition (reported as % activation of signal), % at 10 µM; DNMT1 molecular beacon, Hinp1I cleavage, fluorescence; in the data active = inhibition above about 50%
Scp1 inh – inhibitors of human Scp-1 phosphatase | Q9GZU7 | Recombinant Scp1, phosphopeptide, malachite green phosphate absorbance | inhibition, % at 20 µM | actives 0.88% (n = 340,000);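 active = inhibition above about 50% at 20 µM, limit read from the data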;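 also: plate controls were DMSO wells with enzyme for no effect and wells lacking enzyme for full effect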
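System: truncated SCP-1 phosphatase (76-261aa); medium: Tris acetate buffer pH 5.5 with MgCl2 and Tween-20; incubation: 45 min room-temperature reaction, 5 min colour, 30 min stabiliser; compound: single 20 µM dose, 1% DMSO; reagent: Phosphorylated 17-residue peptide substrate; read-out: % inhibition at 20 µM; technique: colorimetric free-phosphate detection, absorbance 630 nm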
LMPTP block – LMPTP (human) inhibition; recombinant LMPTP-A, OMFP fluorogenic substrate, fluorescence intensity; actives 0.22% (n = 360,000); inhibition, % at 20 µM; P24666;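 active = compounds that cut the enzyme signal by at least half of the control window in the single-dose screen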;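 also: plate controls were DMSO wells with enzyme plus substrate for no effect and substrate without enzyme for full effect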
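Test system: LMPTP-A phosphatase enzyme. Amount: LMPTP-A at 0.625 nM final in the reaction. Reagent: OMFP substrate, 400 µM final. Times: 50 min at room temperature. Signal: endpoint fluorescence intensity from OMFP dephosphorylation. Read-out basis: % inhibition. Benchmarks: no-enzyme and uninhibited controls.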
STEP inh – STEP (human) phosphatase inhibition; P54829; recombinant STEP, OMFP fluorogenic substrate, fluorescence; inhibition, % at 20 µM; actives 0.25% (n = 360,000);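 active = inhibition at 20 µM, scaled per plate between control wells, above about 37%, limit read from the data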;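 also: 0% = DMSO with enzyme and substrate and 100% = substrate only without enzyme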
Target sequence (P54829 whole entry, looked up): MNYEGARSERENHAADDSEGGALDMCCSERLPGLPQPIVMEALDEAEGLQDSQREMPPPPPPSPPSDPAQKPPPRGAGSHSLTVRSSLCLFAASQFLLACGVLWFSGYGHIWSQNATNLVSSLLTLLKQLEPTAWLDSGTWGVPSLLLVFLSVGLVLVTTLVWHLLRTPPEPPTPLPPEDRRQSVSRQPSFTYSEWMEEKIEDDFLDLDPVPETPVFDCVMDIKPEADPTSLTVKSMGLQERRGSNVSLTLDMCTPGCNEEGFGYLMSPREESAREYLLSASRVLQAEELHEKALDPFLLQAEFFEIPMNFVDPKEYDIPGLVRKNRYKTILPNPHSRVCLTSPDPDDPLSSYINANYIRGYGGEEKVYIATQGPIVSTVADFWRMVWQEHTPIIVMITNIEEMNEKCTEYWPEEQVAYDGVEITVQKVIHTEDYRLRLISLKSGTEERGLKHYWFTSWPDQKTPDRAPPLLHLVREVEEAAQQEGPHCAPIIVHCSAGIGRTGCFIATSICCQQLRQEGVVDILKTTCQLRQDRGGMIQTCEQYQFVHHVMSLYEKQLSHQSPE
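Assay system: isolated STEP enzyme. Buffer or medium: pH 6.0 Bis-Tris with DTT and Tween 20. Also added: fluorogenic phosphatase substrate OMFP at 25 µM final. Dosing: 20 µM, 1% DMSO. Timing: 20 min reaction, room temperature, in the dark. Measured by: fluorescence intensity, excitation 480 nm, emission 540 nm. Evaluation: normalized % inhibition.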
SUMO1 PPI mod – modulators of human SUMO1-mediated protein-protein interactions | SUMO1 binding to a labelled peptide, TR-FRET, 1 h | AID 602429 | inhibition, % at 20 µM | actives 0.33% (n = 360,000); in the data active = inhibition above about 37%
Target sequence (P63165 whole entry, looked up): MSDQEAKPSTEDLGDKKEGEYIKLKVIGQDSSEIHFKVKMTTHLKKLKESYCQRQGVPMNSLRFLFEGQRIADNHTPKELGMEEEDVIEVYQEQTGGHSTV
An asterisk follows results filed as active. Hits are enriched below; roughly 1.7% of the tested compounds scored in any of these assays.

What do the screens show for `Cc1ccc2nc(SCC(=O)Nc3ccc(Cl)cc3)nc(=O)n2c1`?
DNMT1 inh: -1; Scp1 inh: -7; LMPTP block: 0; STEP inh: 3; SUMO1 PPI mod: 86*

How did Cc1cc(NC(=O)c2ccccc2)nc2c1c(=O)oc1ccccc12 do in these assays?
DNMT1 inh: 1; Scp1 inh: -15; LMPTP block: 2; STEP inh: 2; SUMO1 PPI mod: 52*

What do the screens show for `CC(C1SC(=S)NC1=O)C1SC(=S)NC1=O` (stereo not drawn)?
DNMT1 inh: -6; LMPTP block: 68*; STEP inh: 2; SUMO1 PPI mod: 20

Results for Cc1ccc(S(=O)(=O)CCC(=O)OCC(=O)NCc2ccc(F)cc2)cc1 ?
DNMT1 inh: 3; LMPTP block: -1; STEP inh: -1; SUMO1 PPI mod: 4

How did O=C(NCc1ccc2c(c1)OCO2)c1cccc(S(=O)(=O)N2CCCC2)c1 do in these assays?
DNMT1 inh: -1; Scp1 inh: -2; LMPTP block: 0; STEP inh: 2; SUMO1 PPI mod: 5

Results for CCC(C)(C)n1nnnc1C(c1ccc2ncccc2c1)N1CCN(Cc2ccc3c(c2)OCO3)CC1 (stereo not drawn) ?
DNMT1 inh: 6; Scp1 inh: 13; LMPTP block: 0; STEP inh: -1; SUMO1 PPI mod: 0

Results for COC(=O)C1=CN(c2ccc(Oc3ccccc3)cc2)C(N)=C(C#N)C1c1ccc(-c2ccccc2)cc1 (stereo not drawn) ?
LMPTP block: 1; SUMO1 PPI mod: -8

What do the screens show for `CCn1c(/C=C/N(C)c2ccccc2)[n+](CC)c2ccc(Cl)cc21`?
DNMT1 inh: 0; Scp1 inh: 74*; LMPTP block: -1; STEP inh: -1; SUMO1 PPI mod: -4

Results for Cc1cc(C)c(C)c(S(=O)(=O)N[C@@H](C)C(=O)OCC(=O)NC2CCCC(C)C2C)c1C (stereo partly drawn) ?
DNMT1 inh: 4; Scp1 inh: -7; LMPTP block: 0; STEP inh: -3; SUMO1 PPI mod: 5

Results for CCOc1cccc(CNc2ccc(O)cc2)c1OCc1ccc(Cl)cc1Cl ?
DNMT1 inh: -28; Scp1 inh: -5; LMPTP block: 17; STEP inh: 10; SUMO1 PPI mod: 68*

Results for Oc1ccccc1/C=N/[n+]1ccccc1 ?
DNMT1 inh: -2; Scp1 inh: 103*; LMPTP block: -2; STEP inh: -1; SUMO1 PPI mod: -4

Results for CCOC(=O)C1CCN(c2nc(C)cc(C)c2C#N)CC1 ?
DNMT1 inh: 0; Scp1 inh: -4; LMPTP block: 1; STEP inh: 3; SUMO1 PPI mod: 2

Results for CCC(=O)c1ccc(OCC(=O)Nc2nc(-c3cccnc3)cs2)cc1 ?
DNMT1 inh: 41; Scp1 inh: 39; LMPTP block: 4; STEP inh: 12; SUMO1 PPI mod: 46*

What do the screens show for `CC1CCCN(S(=O)(=O)c2ccc(C(=O)Nc3nnc(-c4ccco4)o3)cc2)C1` (stereo not drawn)?
DNMT1 inh: -2; Scp1 inh: -9; LMPTP block: 1; STEP inh: 17; SUMO1 PPI mod: 9

How did COc1ccc(/C=N/NC(=O)c2ccccc2O)cc1Cn1cc([N+](=O)[O-])cn1 do in these assays?
DNMT1 inh: 1; Scp1 inh: -7; LMPTP block: 2; STEP inh: -3; SUMO1 PPI mod: -13

How did O=C1C(=Cc2ccc(Br)o2)C(=O)c2ccccc21 do in these assays?
DNMT1 inh: 108*; Scp1 inh: 65*; LMPTP block: 78*; STEP inh: 96*; SUMO1 PPI mod: 103*

Results for N#Cc1c(NC(=O)c2ccccc2Cl)n(Cc2ccccc2)c2nc3ccccc3nc12 ?
DNMT1 inh: 54*; Scp1 inh: -1; LMPTP block: 12; STEP inh: 1; SUMO1 PPI mod: 56*

What do the screens show for `CCn1c(=NC(=O)c2ccc(S(=O)(=O)N3CCOCC3)cc2)sc2cccc(OC)c21`?
DNMT1 inh: -7; Scp1 inh: -13; LMPTP block: 2; STEP inh: -3; SUMO1 PPI mod: 43*

Results for CC(C)N(C(=O)Cn1cc(S(=O)(=O)CC(=O)Nc2ccccc2)c2ccccc21)C(C)C ?
DNMT1 inh: -3; Scp1 inh: -2; LMPTP block: 0; STEP inh: 1; SUMO1 PPI mod: -1

How did CCCCN(C(=O)COC(=O)C1(c2ccccc2)CC1)c1c(N)n(CCC)c(=O)[nH]c1=O do in these assays?
DNMT1 inh: 0; LMPTP block: -1; STEP inh: -2; SUMO1 PPI mod: 1

What do the screens show for `CN(CCc1ccccc1)C(=O)c1ccc(NC(=O)Cc2ccc(NC(=O)C3CCCN(C(=O)CCc4ccccc4)C3)cc2)cc1` (stereo not drawn)?
DNMT1 inh: -11; Scp1 inh: -20; LMPTP block: 5; STEP inh: 1; SUMO1 PPI mod: -3

What do the screens show for `COc1ccccc1-c1cc(C(=O)Nc2cccnc2Cl)no1`?
DNMT1 inh: -4; Scp1 inh: -4; LMPTP block: 1; STEP inh: -1; SUMO1 PPI mod: 47*

Results for CCOC(=O)c1ccc(NC(=O)COc2cc3oc(=O)c(CC(C)O)c(C)c3cc2Cl)cc1 (stereo not drawn) ?
DNMT1 inh: -8; Scp1 inh: 25; LMPTP block: 1; STEP inh: 2; SUMO1 PPI mod: 11

Results for O=C(NCCOc1ccc(Cl)cc1)C1CC(=O)N(c2ccc3c(c2)OCCO3)C1 (stereo not drawn) ?
DNMT1 inh: -5; Scp1 inh: -5; LMPTP block: 2; STEP inh: 0; SUMO1 PPI mod: 7

What do the screens show for `CC12CCC(=O)N1C(C(=O)Nc1nc(-c3ccccc3Cl)cs1)CS2` (stereo not drawn)?
DNMT1 inh: -5; Scp1 inh: -4; LMPTP block: 0; STEP inh: -2; SUMO1 PPI mod: 2

How did COc1ccc(Nc2nc(N)nc(CSC(=S)N3CCN(C)CC3)n2)cc1 do in these assays?
DNMT1 inh: 1; Scp1 inh: -6; LMPTP block: -1; STEP inh: 1; SUMO1 PPI mod: 50*

Results for CS(=O)(=O)c1ccc(Cl)c(NC(=O)CSc2nnc(-c3cccs3)n2N)c1 ?
DNMT1 inh: 2; Scp1 inh: -8; LMPTP block: 0; STEP inh: 4; SUMO1 PPI mod: -1

How did C/C(CCc1ccccc1)=N\NC(=O)CC(=O)NCCc1ccccc1 do in these assays?
DNMT1 inh: 0; Scp1 inh: -2; LMPTP block: -1; STEP inh: -1; SUMO1 PPI mod: -3

Results for NC1=NC[C@H](Cc2ccc(O)cc2)N1CCc1cccc(F)c1 ?
DNMT1 inh: 3; Scp1 inh: 1; LMPTP block: -2; STEP inh: -2; SUMO1 PPI mod: 4

Results for Cc1ccc(O)c(-c2cc(C(=O)Nc3ccc(S(=O)(=O)N4CC(C)OC(C)C4)cc3)[nH]n2)c1 (stereo not drawn) ?
DNMT1 inh: -12; Scp1 inh: -7; LMPTP block: 3; STEP inh: -4; SUMO1 PPI mod: 4
